Results from ChEMBL document CHEMBL1129961, “Design, synthesis, and antiviral evaluation of 2-chloro-5,6-dihalo-1-beta-D-ribofuranosylbenzimidazoles as potential agents for human cytomegalovirus infections” (J Med Chem, 1997).

Assays:
KB = assay: Inhibition of KB cell growth was determined; assay type: functional, cell-based; conditions: Homo sapiens
In short: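 KB cells seeded at 3000–5000 per well, overnight at 37 °C. Compound added in quadruplicate at six to eight concentrations, 48 h at 37 °C in CO2 (two population doublings). Ethanol fixation, 0.1% crystal violet staining, acidified-ethanol elution, absorbance at 570 nm. IC50 by linear regression against log concentration.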

Human betaherpesvirus 5 [1] = assay: Concentration required for 50% inhibition of HCMV replication was measured using a Plaque reduction assay; assay type: functional, organism-based
In short: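 HFF cells in 24-well dishes infected with about 100 pfu of HCMV (Towne) per cm² cell sheet. After adsorption, compound in growth medium added to duplicate wells at four to eight concentrations. Incubated 7 days at 37 °C, then crystal violet fixing/staining and microscopic plaque counts. IC50 by linear regression of % plaque reduction against log concentration.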

Human betaherpesvirus 5 [2] = assay: Concentration required for 90% inhibition of HCMV replication was measured using a yield reduction assay; assay type: functional
In short: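 HFF monolayers in 96-well dishes infected with HCMV (Towne) at moi 0.5 to 1 pfu per cell. Compound serially diluted 1:3, 100 to 0.14 μM, in duplicate. 7 days at 37 °C, then one freeze-thaw cycle. Progeny titred by 1:3 serial dilution onto fresh HFF monolayers with plaque counts. IC90 by regression of % inhibition against log concentration.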

HFF = assay: Visual cytotoxicity was scored on HFF cells at time of HCMV plaque enumeration; assay type: functional, cell-based; conditions: Homo sapiens
In short: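 Stationary HFF cells from the HCMV plaque assay, not affected by virus, inspected microscopically for cytotoxicity when plaques were counted after 7 days at 37 °C with compound at four to eight concentrations.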

Human alphaherpesvirus 1 = assay: Antiviral activity was measured by plaque assay against HSV-1 virus by ELISA method; assay type: functional, organism-based
In short: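 HSV-1 (KOS strain) ELISA in BSC-1 cells, 10 000 per well in MEM(E) + 10% calf serum, seeded overnight at 37 °C. Drug in quadruplicate wells plus virus at 100 pfu/well, 3 days at 37 °C. Read-out: HRP-conjugated rabbit anti-HSV-1 antibody with TMB substrate, stopped with H2SO4, absorbance at 450 and 570 nm. IC50 from linear regression of % inhibition against log concentration.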

Row | Compound | IC50 (KB) | IC50 (Human betaherpesvirus 5 [1]) | IC90 (Human betaherpesvirus 5 [2]) | IC50 (HFF) | IC50 (Human alphaherpesvirus 1)
1 | OC[C@H]1OC(n2c(Cl)nc3cc(I)c(I)cc32)[C@H](O)[C@@H]1O (some centres not stated) | 27 µM | 2.5 µM | 2.2 µM | 13 µM | 57 µM
2 | O=[N+]([O-])c1cc2[nH]c(Cl)nc2cc1I | – | 2.8 µM | 7 µM | 10 µM | 25 µM
3 | OC[C@H]1OC(n2c(Cl)nc3cc(Br)c(Br)cc32)[C@H](O)[C@@H]1O (some centres not stated) | 88 µM | 3.8 µM | 1.3 µM | 44 µM | > 100 µM
4 | Nc1cc2[nH]c(Cl)nc2cc1[N+](=O)[O-] | – | > 100 µM | – | > 100 µM | 90 µM
5 | OC[C@H]1O[C@@H](n2c(Cl)nc3cc(Cl)c(Cl)cc32)[C@H](O)[C@@H]1O | – | – | 1.4 µM | – | –
6 | Fc1cc2nc(Cl)[nH]c2cc1F | > 100 µM | > 100 µM | – | > 100 µM | –
7 | OC[C@H]1OC(n2c(Cl)nc3ccccc32)[C@H](O)[C@@H]1O (some centres not stated) | > 100 µM | > 100 µM | > 100 µM | > 100 µM | –
8 | Clc1nc2cc(I)c(I)cc2[nH]1 | – | 20 µM | – | 32 µM | –
9 | O=C(O)P(=O)(O)O [FOSCARNET] | – | – | – | > 100 µM | –
10 | OC[C@H]1OC(n2c(Cl)nc3cc(F)c(F)cc32)[C@H](O)[C@@H]1O (some centres not stated) | > 100 µM | > 100 µM | 75 µM | > 100 µM | > 100 µM
11 | Cc1cc2nc(Cl)n(C3O[C@H](CO)[C@@H](O)[C@H]3O)c2cc1C (some centres not stated) | > 100 µM | > 100 µM | – | > 100 µM | > 100 µM
12 | Clc1nc2cc(Br)c(Br)cc2[nH]1 | 35 µM | 8.5 µM | – | 32 µM | 65 µM
13 | Nc1cc2[nH]c(Cl)nc2cc1I | – | > 100 µM | – | > 100 µM | > 100 µM
14 | Nc1nc2c(ncn2COC(CO)CO)c(=O)[nH]1 [GANCICLOVIR] | > 100 µM | – | 1.6 µM | > 100 µM | –
